Data reported in ChEMBL document CHEMBL1133997, “2,2-Dimethyl-4,5-diaryl-3(2H)furanone derivatives as selective cyclo-oxygenase-2 inhibitors” (Bioorg Med Chem Lett, 2001).

Columns and labels:
[1] = molecular target: T1, Prostaglandin G/H synthase 1 (Mus musculus, UniProt P22437); test: Ability to inhibit Prostaglandin G/H synthase 1 by using freshly harvested mouse peritoneal macrophages
T1 sequence (P22437 whole entry): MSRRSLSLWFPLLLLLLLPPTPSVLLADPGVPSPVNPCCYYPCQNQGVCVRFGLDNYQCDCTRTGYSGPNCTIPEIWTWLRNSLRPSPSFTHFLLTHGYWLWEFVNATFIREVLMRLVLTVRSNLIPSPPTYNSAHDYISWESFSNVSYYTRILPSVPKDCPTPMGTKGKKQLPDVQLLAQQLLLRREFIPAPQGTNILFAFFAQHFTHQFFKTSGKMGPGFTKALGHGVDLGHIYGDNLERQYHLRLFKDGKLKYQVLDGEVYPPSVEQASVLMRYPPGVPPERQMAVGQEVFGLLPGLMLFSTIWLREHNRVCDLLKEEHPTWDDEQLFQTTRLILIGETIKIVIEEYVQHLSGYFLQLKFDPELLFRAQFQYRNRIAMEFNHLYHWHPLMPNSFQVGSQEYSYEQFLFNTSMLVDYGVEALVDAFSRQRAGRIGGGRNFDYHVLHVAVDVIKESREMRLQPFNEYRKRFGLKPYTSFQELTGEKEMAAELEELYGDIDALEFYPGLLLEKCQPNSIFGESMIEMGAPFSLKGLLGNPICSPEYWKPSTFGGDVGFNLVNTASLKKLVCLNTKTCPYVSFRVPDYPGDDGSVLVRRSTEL

[2] = molecular target: T2, Prostaglandin G/H synthase 2 (Mus musculus, UniProt Q05769); test: Ability to inhibit Prostaglandin G/H synthase 2 by using freshly harvested mouse peritoneal macrophages
T2 sequence (Q05769 whole entry): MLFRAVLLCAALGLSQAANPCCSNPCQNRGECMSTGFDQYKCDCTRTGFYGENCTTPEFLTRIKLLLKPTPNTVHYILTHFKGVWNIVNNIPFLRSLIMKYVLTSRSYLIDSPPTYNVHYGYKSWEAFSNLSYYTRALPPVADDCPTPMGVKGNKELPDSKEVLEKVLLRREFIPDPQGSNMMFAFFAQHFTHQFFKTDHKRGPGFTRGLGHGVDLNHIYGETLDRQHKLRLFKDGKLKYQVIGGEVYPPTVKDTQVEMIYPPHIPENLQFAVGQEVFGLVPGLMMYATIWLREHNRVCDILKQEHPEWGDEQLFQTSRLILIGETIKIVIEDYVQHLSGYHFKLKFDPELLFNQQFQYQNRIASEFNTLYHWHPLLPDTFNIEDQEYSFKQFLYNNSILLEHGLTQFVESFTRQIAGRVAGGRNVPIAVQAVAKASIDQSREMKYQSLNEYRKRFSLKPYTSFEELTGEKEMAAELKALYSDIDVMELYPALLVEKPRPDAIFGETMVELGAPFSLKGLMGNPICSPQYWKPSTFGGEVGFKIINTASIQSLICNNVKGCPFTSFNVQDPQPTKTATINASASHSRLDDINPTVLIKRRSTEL

Rattus norvegicus [3] = test: In vivo inhibitory activity against carrageenan induced paw edema in Sprague-Darley rats after oral administration of the compound; type: functional
Procedure, shortened: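 Sprague–Darley rats were given compound orally at 3 mg/kg body weight. Read-out was percent inhibition of paw edema, using five animals per group.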

Rattus norvegicus [4] = organism: Rattus norvegicus; test: Effective dose required for the inhibition of adjuvant arthritis in Sprague-Darley rats; type: functional
Procedure, shortened: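 Adjuvant-induced arthritis in Sprague–Darley rats, with compound dosed daily (mg/kg/day).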

| SMILES | IC50 [1] [µM] | IC50 [2] [µM] | Inhibition (Rattus norvegicus [3]) [%] | ED50 (Rattus norvegicus [4]) [mg/kg/day] |
| --- | --- | --- | --- | --- |
| CC1(C)OC(c2ccc(S(C)(=O)=O)cc2)=C(c2cccc(Cl)c2)C1=O |  |  | 32 |  |
| CC1(C)OC(c2ccc(S(C)(=O)=O)cc2)=C(c2cccc(F)c2)C1=O |  |  |  | 0.08 |
| CC1(C)OC(c2ccc(S(C)(=O)=O)cc2)=C(c2cc(F)cc(F)c2)C1=O |  | 0.0793 |  | 0.03 |
| Cc1ccc(-c2cc(C(F)(F)F)nn2-c2ccc(S(N)(=O)=O)cc2)cc1 [CELECOXIB] |  |  | 31 | 0.2 |

Continued, in another order:

| IC50 [1] [µM] | IC50 [2] [µM] | SMILES | Inhibition (Rattus norvegicus [3]) [%] | ED50 (Rattus norvegicus [4]) [mg/kg/day] |
| --- | --- | --- | --- | --- |
| 56.1 | 0.842 | Cc1ccccc1C1=C(c2ccc(S(C)(=O)=O)cc2)OC(C)(C)C1=O |  |  |
| 8.76 | 0.146 | CC1(C)OC(c2ccc(S(C)(=O)=O)cc2)=C(c2ccccc2)C1=O |  |  |
| 7.31 | 0.122 | CC1(C)OC(c2ccc(S(C)(=O)=O)cc2)=C(c2cccc(C(F)(F)F)c2)C1=O |  | 0.06 |
|  | 0.191 | CS(=O)(=O)c1ccc(C2=C(c3ccccc3)C(=O)OC2)cc1 [ROFECOXIB] |  |  |
